Screens from PubChem.
In the library only some 3.1% were active in any assay of this set; here they are far more common.
GPR7 antagonist: GPR7 receptor antagonists, primary screen, cell-based, fluorescence, single concentration. GPR7-expressing cells, fluorescence antagonist assay. inhibition, % at 4.4 µM. 1.1% of 290,000 active. Neuropeptides B/W receptor type 1 (Homo sapiens), P48145; in the data active = inhibition above about 16%, passing the limit was not always enough;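 also: cells stimulated with the agonist NPW; 0% = agonist with vehicle and 100% = vehicle without agonist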
Target sequence (P48145 whole entry, looked up): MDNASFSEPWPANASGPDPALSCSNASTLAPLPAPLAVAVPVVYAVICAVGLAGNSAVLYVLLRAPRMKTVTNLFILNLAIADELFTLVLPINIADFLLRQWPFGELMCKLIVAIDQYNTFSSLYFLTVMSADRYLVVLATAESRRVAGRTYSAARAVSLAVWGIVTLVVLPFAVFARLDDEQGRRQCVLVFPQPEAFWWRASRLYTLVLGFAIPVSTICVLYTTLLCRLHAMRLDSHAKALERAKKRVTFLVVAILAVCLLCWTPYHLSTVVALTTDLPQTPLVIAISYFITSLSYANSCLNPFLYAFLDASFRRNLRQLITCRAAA
GalR3 antag: GalR3 antagonists in HEK293 cells, primary screen, cell-based, fluorescence readout | HEK293 GalR3-CNG cAMP membrane potential fluorescence; galR3 body fused to GalR1 C-terminus | Galanin receptor type 3 (Homo sapiens), O60755 | 0.44% of 360,000 active | inhibition, % at 3 µM;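 active = inhibition above the screen-wide average plus 3 SD, cut at about 13% in these data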;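 also: forskolin and galanin both at EC90 stimulate the cells; cAMP rise reported by CNG channel membrane potential dye signal; 0% = forskolin plus galanin with DMSO and 100% = forskolin alone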
Target sequence (O60755 1-299 limits assumed): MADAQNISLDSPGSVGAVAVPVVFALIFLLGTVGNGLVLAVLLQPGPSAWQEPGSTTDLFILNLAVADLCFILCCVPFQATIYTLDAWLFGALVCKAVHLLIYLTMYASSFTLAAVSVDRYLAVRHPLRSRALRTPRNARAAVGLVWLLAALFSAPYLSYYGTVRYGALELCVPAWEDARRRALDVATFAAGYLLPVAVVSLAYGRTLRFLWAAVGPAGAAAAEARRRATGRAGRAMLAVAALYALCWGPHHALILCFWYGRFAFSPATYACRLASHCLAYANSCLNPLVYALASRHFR
OX1R antag-1: antagonists of human orexin 1 receptor (OX1R) | 1.8% of 330,000 active | Orexin/Hypocretin receptor type 1 (Homo sapiens), O43613 | inhibition, % at 6.6 µM | AID 485270, 2010 | OX1R-expressing cells, FRET antagonist read-out; in the data active = inhibition mostly above about 38%, no sharp cut-off; inactive = mostly below about 40%;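 also: 0% = agonist challenge alone and 100% = reference antagonist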
CHO parental Ca: ATP-evoked calcium signal inhibitors, parental CHO, primary screen, counter-screen for OX1R antagonist project, cell-based, fluorescence, Fluo-8 calcium dye. parental CHO-K1, ATP-induced calcium, Fluo-8 fluorescence. inhibition, % at 5.6 µM. 0.63% of 330,000 active. AID 463079, 2010;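 active = inhibition above that plate's mean sample inhibition plus 3 SD, cut at about 26% in these data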;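 also: 0% = ATP-challenged DMSO wells and 100% = DMSO wells without ATP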
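Assay system – parental CHO cells · Reagent – ATP stimulus · Detection – intracellular calcium via Fluo-8 no-wash fluorescent dye · Evaluation – percent inhibition of ATP-evoked calcium rise, normalized to controls · Controls – ATP wells versus no-ATP DMSO wells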
OX1R antag-2: OX1R (HCRTR1) antagonists, primary screen, fluorescence, CHO/OX1R cells, Fluo-8 calcium, orexin A. Orexin/Hypocretin receptor type 1 (Homo sapiens), O43613. Fluo-8 calcium fluorescence. inhibition, % at 5 µM. 0.43% of 330,000 active. AID 434989, 2010;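 active = inhibition above its plate's threshold, mean inhibition of all tested compounds on the plate plus 3 SD, cut at about 37% in these data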;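 also: 0% = orexin A challenge wells and 100% = SB-334867-A antagonist wells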
* hit, by the source's call; x = no result given.

SMILES | GPR7 antagonist | GalR3 antag | OX1R antag-1 | CHO parental Ca | OX1R antag-2
NS(=O)(=O)c1ccc(N=Nc2c[nH]c(=O)c(O)c2)cc1 | -5 | -8 | 42* | 3 | 5
CCOc1ccc(NC(=O)CC2C(=O)N(c3ccccc3)C(=O)N2Cc2ccco2)cc1 (stereo not given) | -7 | -3 | 17 | -14 | -21
COc1ccc([C@@H]2CC=C(C(=O)O)[C@H](c3ccc(C)cc3)N2S(=O)(=O)c2ccccc2C)cc1 | x | -7 | 50* | -11 | 2
COC(=O)c1ccc(NC(=O)C2CCCN2C(=O)OCc2ccccc2)cc1 (stereo not given) | -1 | -2 | 10 | -10 | -15
COC(=O)c1[nH]c2c(c1C)C(=O)CC(c1ccccc1)C2 (stereo not given) | 3 | -2 | 17 | -15 | 6
CC1C/C(=C/c2cccn2C)C(=O)/C(=C/c2cccn2C)C1 (stereo not given) | -2 | -2 | 0 | 83* | 111*
CCCCC(=O)Nc1ccc(C(=O)c2ccccc2)cc1 | 20* | -2 | 28 | -12 | -10
O=c1cc(C(F)(F)F)[nH]c2c(C(F)(F)F)cccc12 | -12 | x | 67* | 8 | 0
CCN(CC(=O)Nc1c(F)cccc1F)C(=O)CCc1nc2sc3c(c2c(=O)[nH]1)CCCC3 | x | -2 | 67* | -3 | -5
O=C(Nc1ccc2[nH]c(=O)[nH]c2c1)c1ccc([N+](=O)[O-])o1 | x | -5 | 43* | -7 | -2
COc1ccc(C(=O)N=C2SC3CS(=O)(=O)CC3N2c2ccccc2)cc1OC (stereo not given) | 5 | -1 | 11 | -2 | -12
CC1(C)C(C=C(Cl)Cl)C1C(=O)N(Cc1cccc(Cl)c1)C1CCS(=O)(=O)C1 (stereo not given) | 10 | -4 | 31 | -35 | -30
CCN(CC)c1ccc(C(=O)O)cc1 | -8 | -5 | 10 | -1 | -7
O=C(O)/C=C\c1cn(-c2ccccc2)nc1-c1cc2ccccc2o1 | -5 | -7 | 76* | 10 | 15
CON(C)C(=O)[C@H]1C[C@@H]2[C@H](C[C@@H](c3ccccc3)[C@H]1C)N(c1ccc(F)cc1)C(=O)N2CCCOc1ccccc1 | x | -5 | x | x | x
O=S(=O)(c1cc(F)ccc1F)N1CCN(c2ncnc3ccccc23)CC1 | x | -1 | 26 | 49* | 45*
CNc1ccccc1C(C)(C)c1cc(-c2cccc(Br)c2)no1 | -11 | -9 | 20 | 45* | 33
Cc1ccc(OCc2cc(C(=O)N(C)Cc3cnc4ccccn34)no2)cc1C | 6 | -8 | 2 | 0 | 1
O=C1c2sc3nc4ccccc4n3c2C(=O)N1c1ccccc1Cl | 1 | -3 | 64* | -29 | -25
COc1ccc(CCNC(=O)Cn2ccc3cc(S(=O)(=O)N4CCCC4)ccc32)cc1OC | -9 | -3 | 57* | -15 | 9
Nc1c(C(=O)NCc2ccccc2)nnn1Cc1ccccc1 | -7 | 4 | 17 | -1 | -7
C=CCN(C(=O)c1csnn1)C(C(=O)NC1CCCC1)c1ccc(Cl)cc1 (stereo not given) | -2 | -7 | 69* | -15 | -18
O=C(NNC(=S)NC1CCCCC1)c1sc2ccccc2c1Cl | 4 | -2 | 44 | -8 | -22
O=C(Nc1ccccc1N1CCCCC1)c1cc(S(=O)(=O)N2CCOCC2)ccc1F | x | 0 | x | x | x
Oc1ccccc1CNc1cnc2ccccc2c1 | -2 | -12 | 19 | 10 | 35
SMILES | GPR7 antagonist | GalR3 antag | OX1R antag-1 | CHO parental Ca | OX1R antag-2
CCOC(=O)c1nn(-c2cccc(OC)c2)c(-c2ccccc2)c1C(=O)c1ccccc1 | 0 | -3 | 55* | -15 | 2
O=C(Nc1ccc2ccccc2n1)c1ccccc1Br | 3 | -9 | 42* | -18 | -3
COc1cc(/C=N/NC(=O)Cc2ccccc2)ccc1Oc1ccc([N+](=O)[O-])cc1[N+](=O)[O-] | -8 | -4 | 14 | 29* | -9
CC1CCCN(C(=O)COC(=O)CSc2ccc(C(N)=O)cc2[N+](=O)[O-])C1 (stereo not given) | x | -1 | 74* | -15 | -16
CC(=O)Nc1ccc(S(=O)(=O)N2CCCC2)cc1 | -7 | -11 | 15 | -9 | -3
COc1ccc(/C=N/NC(=O)c2cc3c(OC)ccc(OC)c3[nH]2)cc1O | 16 | 3 | 62* | -14 | -9
O=C(Nc1cccc2ccccc12)c1ccc([N+](=O)[O-])o1 | -22 | -9 | 29 | -7 | -11
Cc1cccc(NC(=O)c2ccc([N+](=O)[O-])o2)c1C | -4 | -3 | 76* | -1 | -14
C=CCSc1nc(N)c2c(C)c(C)sc2n1 | -9 | -7 | 46* | -13 | -13
CCN(C(=O)C1CCN(c2nc(-c3ccc(OC)cc3)no2)CC1)c1ccc(OC)cc1 | 6 | x | 19 | 36* | -3
COc1ccccc1OCCn1cc(C(=O)c2ccco2)c2ccccc21 | 9 | -6 | 22 | -24 | 0
O=C(NCCc1ccccc1)C(=O)NCC1CCCN1S(=O)(=O)c1ccccc1 (stereo not given) | x | -6 | 42* | -13 | -4
COc1ccccc1N(CC(=O)N/N=C/c1c(O)ccc2ccccc12)S(C)(=O)=O | 1 | -3 | 69* | -11 | -11
COc1ccc(-c2csc(NC(=O)c3ccccc3C(=O)O)n2)cc1 | -6 | -4 | 14 | 3 | -2
COc1ccc([C@@H]2CC=C(C(=O)O)[C@H](c3ccc(F)cc3)N2S(=O)(=O)c2ccccc2C)cc1 | x | 7 | 35 | -18 | -26
CC(C)CNC(=O)c1cc(=O)[nH]c2ccc(S(=O)(=O)Nc3ccc(F)cc3)cc12 | 1 | -9 | 32 | -3 | -10
COc1ccccc1N1CCN(CC(=O)Nc2ccc(CN3CCCCC3)cc2)CC1 | -8 | x | 8 | -3 | -24
FC(F)(F)c1nc(N2CCCC2)ncc1-c1nnnn1-c1ccc(Cl)cc1 | -6 | -3 | 50 | 47* | 61*
C=CCN1C(=O)c2ccc(C(=O)OCC(=O)N3CCN(c4ccccc4)CC3)cc2C1=O | x | -4 | 17 | -17 | -17
Cc1ccc(OCCOCCN2CCN(C)CC2)c([N+](=O)[O-])c1 | -2 | -2 | 21 | -14 | -4
COCCn1c(SCC(=O)Nc2ccc3c(c2)OCCO3)nnc1-c1c[nH]c2ccccc12 | 7 | -5 | 50* | -31 | 6
O=C1C=C(c2ccccc2)C(=O)N1Nc1ccccc1 | 1 | 0 | 27 | 14 | 26
Cc1nc2ccc(NC(=O)c3ccc(Cl)c(S(=O)(=O)N(C)c4ccccc4)c3)cc2s1 | 1 | -2 | 50 | 41* | 28
O=C(O)c1cccc(NS(=O)(=O)c2cccc3nsnc23)c1 | 3 | -6 | 33 | 7 | -2
O=C(NCCOc1ccccc1)c1ccc2c(c1)S(=O)(=O)c1cc(Cl)ccc1C2=O | x | 3 | 12 | -21 | -16
Cc1ccc(C(=O)Nc2ccc3ccccc3n2)cc1 | 6 | -4 | 21 | -9 | -27
O=C(CN1C(=O)NC2(CCCC2)C1=O)NCCN1C(=O)S/C(=C\c2ccccc2F)C1=O | x | -2 | 51* | -22 | -18
NC(=O)c1c(NC(=O)c2ccc(F)cc2)sc2c1CCC2 | -14 | -5 | 51* | -21 | -4
CCN(c1ccc(C(=O)CN2C(=O)NC3(CCOc4ccccc43)C2=O)cc1)S(C)(=O)=O (stereo not given) | x | -1 | 1 | -3 | -8
